What was measured:
Chitinase B [1] = biological target: T1, Chitinase B (Serratia marcescens, UniProt P11797); test: Inhibition of Serratia marcescens chitinase ChiB assessed as reduction in chitinolytic activity using 4MU-(GlcNAc)2 substrate by fluorescence based assay
T1 sequence (P11797 whole entry): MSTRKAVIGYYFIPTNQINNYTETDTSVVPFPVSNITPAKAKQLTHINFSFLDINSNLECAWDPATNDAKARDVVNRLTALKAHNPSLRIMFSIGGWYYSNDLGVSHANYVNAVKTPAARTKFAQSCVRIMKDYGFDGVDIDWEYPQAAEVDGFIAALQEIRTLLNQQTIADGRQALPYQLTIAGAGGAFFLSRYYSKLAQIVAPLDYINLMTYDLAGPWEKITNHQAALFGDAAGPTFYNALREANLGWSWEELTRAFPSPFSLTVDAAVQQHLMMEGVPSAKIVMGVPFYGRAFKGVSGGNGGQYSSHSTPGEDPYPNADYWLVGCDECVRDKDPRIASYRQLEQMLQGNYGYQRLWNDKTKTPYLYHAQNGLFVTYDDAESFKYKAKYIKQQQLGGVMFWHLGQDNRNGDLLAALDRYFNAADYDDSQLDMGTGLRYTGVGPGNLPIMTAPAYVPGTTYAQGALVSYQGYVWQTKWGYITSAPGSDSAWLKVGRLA
Method in brief: (§1)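 Crude SmChiB: supernatant of sonicated E. coli DH5α carrying pMCB7, grown 24 h at 37 °C in LB with ampicillin and 0.5 mM IPTG, then diluted ×40. Enzyme and inhibitors (in MeOH) were mixed in 0.1 M phosphate, pH 7.0, at 37 °C, and 80 μM 4MU(GlcNAc)2 solution was added. Fluorescence (ex 355/em 460 nm) was read every 60 s, with rates corrected for inhibitor quenching. IC50 was taken from sigmoidal dose–response fits.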

Proteus mirabilis = test: Antibacterial activity against Proteus mirabilis IFO3849 by antimicrobial disk and dilution susceptibility test; type: functional
Serratia marcescens = test: Antibacterial activity against Serratia marcescens IFO12648 by antimicrobial disk and dilution susceptibility test; type: functional
Staphylococcus aureus [2] = test: Antibacterial activity against methicillin-sensitive Staphylococcus aureus Smith by antimicrobial disk and dilution susceptibility test; type: functional
[3] = system: Staphylococcus epidermidis; test: Antibacterial activity against Staphylococcus epidermidis KUB795 by antimicrobial disk and dilution susceptibility test; type: functional
Klebsiella aerogenes = test: Antibacterial activity against Enterobacter aerogenes NCTC 10006 by antimicrobial disk and dilution susceptibility test; type: functional
Klebsiella pneumoniae = test: Antibacterial activity against Klebsiella pneumoniae NCTC 9632 by antimicrobial disk and dilution susceptibility test; type: functional
Enterobacter cloacae = test: Antibacterial activity against Enterobacter cloacae IFO13535 by antimicrobial disk and dilution susceptibility test; type: functional
Pseudomonas aeruginosa [4] = test: Antibacterial activity against Pseudomonas aeruginosa 46001 by antimicrobial disk and dilution susceptibility test; type: functional
Micrococcus luteus = test: Antibacterial activity against Micrococcus luteus ATCC 9341 by antimicrobial disk and dilution susceptibility test; type: functional
[5] = system: Acinetobacter calcoaceticus; test: Antibacterial activity against Acinetobacter calcoaceticus IFO12552 by antimicrobial disk and dilution susceptibility test; type: functional
Escherichia coli = test: Antibacterial activity against Escherichia coli NIHJ JC-2 by antimicrobial disk and dilution susceptibility test; type: functional
Enterococcus faecalis = test: Antibacterial activity against Enterococcus faecalis ATCC 29212 by antimicrobial disk and dilution susceptibility test; type: functional
Proteus vulgaris = test: Antibacterial activity against Proteus vulgaris OX-19 by antimicrobial disk and dilution susceptibility test; type: functional
Morganella morganii = test: Antibacterial activity against Morganella morganii IID Kono by antimicrobial disk and dilution susceptibility test; type: functional
Staphylococcus aureus [6] = test: Antibacterial activity against methicillin-sensitive Staphylococcus aureus FDA209P by antimicrobial disk and dilution susceptibility test; type: functional
Citrobacter freundii = test: Antibacterial activity against Citrobacter freundii ATCC 8090 by antimicrobial disk and dilution susceptibility test; type: functional
Pseudomonas aeruginosa [7] = test: Antibacterial activity against Pseudomonas aeruginosa E-2 by antimicrobial disk and dilution susceptibility test; type: functional
Chitinase B [8] = biological target: T1, Chitinase B; test: Inhibition of Serratia marcescens chitinase ChiB; method in brief: as §1

SMILES: CC[C@H]1OC(=O)[C@H](C)[C@@H](O)[C@H](C)[C@@H](O)[C@](C)(O)C[C@@H](C)/C(=N\OCc2cn(CCNC(=N)NC(=O)NC)nn2)[C@H](C)[C@@H](O)[C@]1(C)O
- IC50 (Chitinase B [1]): 24.1 µM

SMILES: CC[C@H]1OC(=O)[C@H](C)[C@@H](O)[C@H](C)[C@@H](OCc2cn(CCNC(=N)NC(=O)NC)nn2)[C@](C)(O)C[C@@H](C)[C@@H]2OC(C)(C)O[C@H]([C@H]2C)[C@]1(C)O
- IC50 (Chitinase B [1]): 11.9 µM

SMILES: C#CCO[C@@H]1[C@@H](C)[C@H](OC(=O)NCCCCNC(=N)NC(=O)NC)[C@@H](C)C(=O)O[C@H](CC)[C@@](C)(O)[C@@H]2OC(C)(C)O[C@H]([C@@H]2C)[C@H](C)C[C@@]1(C)O
- IC50 (Chitinase B [1]): 0.217 µM

SMILES: CC[C@H]1OC(=O)[C@H](C)[C@@H](OCc2cn(CCNC(=N)NC(=O)NC)nn2)[C@H](C)[C@@H](O)[C@](C)(O)C[C@@H](C)[C@@H]2OC(C)(C)O[C@H]([C@H]2C)[C@]1(C)O
- IC50 (Chitinase B [1]): 3.3 µM

SMILES: CC[C@H]1OC(=O)[C@H](C)[C@@H](O)[C@H](C)[C@@H](O)[C@](C)(O)C[C@@H](C)[C@@H]2OC(C)(C)O[C@H]([C@H]2C)[C@]1(C)O
- IC50 (Chitinase B [1]): > 300 µM

SMILES: CNC(=O)NC(=N)NCCN=[N+]=[N-]
- IC50 (Chitinase B [1]): 7 µM

SMILES: CNC(=O)NC(=N)n1cccn1
- IC50 (Chitinase B [1]): > 300 µM

SMILES: C#CCO[C@@H]1[C@@H](C)[C@H](O)[C@@H](C)C(=O)O[C@H](CC)[C@@](C)(O)[C@@H]2OC(C)(C)O[C@H]([C@@H]2C)[C@H](C)C[C@@]1(C)O
- IC50 (Chitinase B [1]): > 300 µM

SMILES: C#CCO[C@@H]1[C@@H](C)[C@H](OC(=O)NCCCNC(=N)NC(=O)NC)[C@@H](C)C(=O)O[C@H](CC)[C@@](C)(O)[C@@H]2OC(C)(C)O[C@H]([C@@H]2C)[C@H](C)C[C@@]1(C)O
- MIC (Proteus mirabilis): > 64 µg/mL
- MIC (Serratia marcescens): > 64 µg/mL
- MIC (Staphylococcus aureus [2]): > 64 µg/mL
- MIC [3]: > 64 µg/mL
- MIC (Klebsiella aerogenes): > 64 µg/mL
- MIC (Klebsiella pneumoniae): > 64 µg/mL
- MIC (Enterobacter cloacae): > 64 µg/mL
- MIC (Pseudomonas aeruginosa [4]): > 64 µg/mL
- MIC (Micrococcus luteus): > 64 µg/mL
- MIC [5]: > 64 µg/mL
- MIC (Escherichia coli): > 64 µg/mL
- MIC (Enterococcus faecalis): > 64 µg/mL
- MIC (Proteus vulgaris): > 64 µg/mL
- IC50 (Chitinase B [1]): 0.036 µM
- MIC (Morganella morganii): > 64 µg/mL
- MIC (Staphylococcus aureus [6]): > 64 µg/mL
- MIC (Citrobacter freundii): > 64 µg/mL
- MIC (Pseudomonas aeruginosa [7]): > 64 µg/mL

SMILES: CC(=O)N[C@H]1[C@H](O[C@H]2[C@@H](O)[C@@H](NC(C)=O)[C@H](O[C@H]3[C@H](O)[C@H]4N=C(N(C)C)O[C@H]4[C@@H]3CO)O[C@@H]2CO)O[C@H](CO)[C@@H](O)[C@H]1O [ALLOSAMIDIN]
- IC50 (Chitinase B [1]): 0.09 µM

SMILES: CC(=O)NC(=N)NCCC[C@@H]1NC(=O)[C@H](CCCC(=O)O)NC(=O)[C@H](Cc2c[nH]cn2)N2C(=O)[C@H](C[C@H]2O)NC(=O)[C@H]2CCCN2C1=O [ARGADIN]
- IC50 (Chitinase B [8]): 0.033 µM

SMILES: CC[C@H]1OC(=O)[C@H](C)[C@@H](O[C@H]2C[C@@](C)(OC)[C@@H](O)[C@H](C)O2)[C@H](C)[C@@H](O[C@@H]2O[C@H](C)C[C@H](N(C)C)[C@H]2O)[C@](C)(O)C[C@@H](C)C(=O)[C@H](C)[C@@H](O)[C@]1(C)O [ERYTHROMYCIN]
- IC50 (Chitinase B [1]): > 300 µM

From ChEMBL document CHEMBL3576758, “Creation of Customized Bioactivity within a 14-Membered Macrolide Scaffold: Design, Synthesis, and Biological Evaluation Using a Family-18 Chitinase” (J Med Chem, 2015)
